# An excerpt weighted towards active compounds, which were near 5.9% of everything screened.
# IDH1 mut inh: IDH1 R132H (human) inhibition. 70,000 compounds, 0.18% hits. O75874. IDH1 R132H reductase, diaphorase/resazurin fluorescence, 60 min. inhibition, % at 10 µM. AID 624101; in the data active = inhibition above about 34%;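 also: 0% = DMSO and 100% = no enzyme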
# KDM4C inh: blocks human GASC-1 (KDM4C) demethylase activity. 96,000 compounds, 0.15% hits. inhibition, % at 12.5 µM. AID 720574. Q9H3R0. GST-KDM4C 2-372, H3K9me3 peptide, LANCE TR-FRET;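 active = mean replicate inhibition above about 25%, with at least 55% of replicates also reaching it, limit read from the data, passing the limit was not always enough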
# Target sequence (Q9H3R0 2-372 limits assumed): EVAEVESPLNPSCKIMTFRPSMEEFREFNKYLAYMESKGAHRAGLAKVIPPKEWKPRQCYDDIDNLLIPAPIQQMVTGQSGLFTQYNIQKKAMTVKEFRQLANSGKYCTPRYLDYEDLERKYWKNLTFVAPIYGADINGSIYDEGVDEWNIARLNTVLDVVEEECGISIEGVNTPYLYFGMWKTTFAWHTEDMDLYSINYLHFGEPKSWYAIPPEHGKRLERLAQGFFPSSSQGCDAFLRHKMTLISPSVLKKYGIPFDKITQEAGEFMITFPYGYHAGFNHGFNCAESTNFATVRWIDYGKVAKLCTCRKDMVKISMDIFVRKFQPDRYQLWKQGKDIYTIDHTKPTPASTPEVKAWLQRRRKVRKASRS
#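 material = GST-tagged GASC-1 (JMJD2C) catalytic fragment, aa 2-372 | amount = enzyme final amount 10 nM | medium = HEPES buffer, pH 7.5, plus ascorbate | also added = H3K9me3 peptide substrate, Fe(II), 2-oxoglutarate | dosing = single dose | times = 30 min demethylation and 1 h detection at room temperature | detection = LANCE TR-FRET | read-out basis = Fall in 671/618 emission ratio as inhibition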
# T cruzi growth: T. cruzi proliferation inhibition; T. cruzi beta-gal in NIH3T3, GalScreen luminescence, 90 h; 77,000 compounds, 5.9% hits; inhibition, % at 8.34 µM;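 active = mean inhibition above about 93%, with at least 55% of replicates each passing it, limit read from the data, passing the limit was not always enough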
# Pf Dd2 inh: P. falciparum Dd2 growth inhibition; activity change, % at 10 µM; 94,000 compounds, 2.3% hits; SYBR Green, 72 h; active compounds read low; in the data active = activity change below about -80%
# * hit, by the source's call; nt = no result given.
SMILES,IDH1 mut inh,KDM4C inh,T cruzi growth,Pf Dd2 inh
C[C@@H]1CN([C@@H](C)CO)C(=O)c2cccc(NC(=O)NC3CCCCC3)c2O[C@@H]1CN(C)Cc1ccc(C(=O)Nc2ccccc2N)cc1,nt,-1,65,-90*
CNC[C@@H]1Oc2ncc(C#CCC3CCCC3)cc2C(=O)N([C@H](C)CO)C[C@@H]1C,0,1,57,-35
COc1ccc(S(=O)(=O)N(C)C[C@H]2OCCCC[C@@H](C)Oc3ccc(NC(=O)Nc4ccc(C(F)(F)F)cc4)cc3C(=O)N([C@@H](C)CO)C[C@@H]2C)cc1,2,-1,80,-85*
COc1ccc2c3c([nH]c2c1)[C@@H](CO)N(Cc1cc(F)ccc1F)CC31CCN(C(C)=O)CC1,nt,-1,nt,-83*
C[C@H](CO)N1C[C@H](C)[C@@H](CN(C)Cc2ccc(C(=O)Nc3ccccc3N)cc2)Oc2ccc(NC(=O)Nc3ccc(C(F)(F)F)cc3)cc2C1=O,0,-1,-206,-90*
N#Cc1cccc(-c2ccc(C3[C@H]4CNC[C@@H]3N4Cc3cccc(F)c3)cc2)c1 (stereo partly specified),nt,1,nt,-46
COc1ccc(S(=O)(=O)N(C)C[C@H]2OCCCC[C@H](C)Oc3ccc(NC(=O)c4ccccc4)cc3C(=O)N([C@H](C)CO)C[C@H]2C)cc1,nt,0,57,-87*
COc1ccc2c3c([nH]c2c1)[C@@H](CO)N(C(=O)NC(C)C)CC31CN(C(=O)NC(C)C)C1,nt,-1,nt,19
C/C=C/c1ccc([C@H]2[C@H]3CN(Cc4ccc(F)cc4)CC(=O)N3[C@H]2CO)cc1,nt,-1,nt,-27
Cc1noc(C)c1S(=O)(=O)Nc1ccc2c(c1)C(=O)N([C@H](C)CO)C[C@@H](C)[C@@H](CN(C)C(=O)NC1CCCCC1)OCCCC[C@@H](C)O2,nt,-2,-55,-84*
Brc1cc(Br)c2ncc(-c3ccc4ccccc4n3)cc2c1,1,nt,nt,nt
C[C@H](CO)N1C[C@H](C)[C@@H](CN(C)C(=O)Nc2ccc(C(F)(F)F)cc2)OCCCC[C@H](C)Oc2ccc(NC(=O)Nc3ccc4c(c3)OCO4)cc2C1=O,nt,-4,119*,-38
CO[C@@H]1CN(C)C(=O)c2ccc(NC(=O)c3nc4ccccc4s3)cc2OC[C@@H](C)N(Cc2ccccc2)C[C@H]1C,-1,-1,nt,-96*
CCC(=O)N1CCC2(CC1)CN(Cc1cc(F)ccc1F)[C@@H](CO)c1[nH]c3cc(OC)ccc3c12,nt,-1,nt,-90*
CC(C)NC(=O)N(C)C[C@H]1Oc2ncc(C#Cc3ccccc3F)cc2C(=O)N([C@@H](C)CO)C[C@@H]1C,-1,-1,89,-82*
C[C@H](CO)N1C[C@H](C)[C@@H](CN(C)Cc2ccc(C(F)(F)F)cc2)OCCCC[C@H](C)Oc2ccc(NC(=O)Cc3ccccc3)cc2C1=O,-1,0,1,-81*
CC(C)NC(=O)N(C)C[C@H]1Oc2ccc(NC(=O)CCCCCC(=O)Nc3ccccc3N)cc2CC(=O)N([C@H](C)CO)C[C@@H]1C,0,0,nt,15
C[C@@H]1CN([C@H](C)CO)C(=O)c2cccc(NC(=O)c3ccc(-c4nccs4)cc3)c2O[C@H]1CN(C)Cc1ccc(Oc2ccccc2)cc1,2,-6,78,-52
C[C@H]1CN([C@@H](C)CO)C(=O)CCCn2cc(nn2)CO[C@H]1CN(C)C(=O)Nc1ccccc1,1,0,47,-8
CC(C)CC#Cc1ccc2c(c1)O[C@H](CN(C)Cc1ccc3c(c1)OCO3)[C@H](C)CN([C@H](C)CO)S2(=O)=O,0,nt,89,-33
COc1ccc(NC(=O)N(C)C[C@H]2OCCCC[C@@H](C)Oc3ccc(NS(=O)(=O)c4cccs4)cc3C(=O)N([C@@H](C)CO)C[C@@H]2C)cc1,1,-5,nt,-43
COc1cccc(CN2[C@H](CO)[C@@H](c3ccccc3)C23CN(Cc2ccccc2OC)C3)c1,nt,1,nt,-90*
COc1ccc2c3c(n(C)c2c1)[C@@H](CO)NCC31CN(Cc2ccc(-c3ccccn3)cc2)C1,nt,-1,nt,-89*
O=C(C[C@H]1CC[C@H]2[C@@H](COC[C@@H](O)CN2CCC(F)(F)F)O1)N1CCC(Cc2ccccc2)CC1,nt,0,50,7
